Published values pooled from the literature.
Compare with care: the assays were run in different laboratories.

| SMILES | host | sample | route | dose | notes | quantity | result |
| --- | --- | --- | --- | --- | --- | --- | --- |
| CCC[C@@](N)(CO)CCc1ccc(OCCCCCC(C)C)cc1 | dog | plasma | oral | 20 mg/kg | fed | Cmax | 995 nM |
| O=C(Nc1cccnn1)N1CCN([C@@H]2CCOc3cc(C(F)(F)F)ccc32)CC1 | male Sprague-Dawley rat | plasma | oral | 0.3 mg/kg | – | Tmax | 49.8 min |
| Cc1nonc1Cn1nnc2c(N3CC[C@H](O)C3)nc(C(C)(C)C)nc21 | C57BL/6 mouse | plasma | intravenous | – | – | clearance | 29.9 mL/min/kg |
| CN[C@H](CC(C)C)C(=O)N[C@H]1C(=O)N[C@@H](CC(N)=O)C(=O)N[C@H]2C(=O)NC3C(=O)N[C@H](C(=O)N[C@H](C(=O)NCCC[N+](C)(C)C)c4cc(O)cc(O)c4-c4cc3ccc4O)[C@H](O)c3ccc(c(Cl)c3)Oc3cc2cc(c3OC2OC(CO)C(O)[C@H](O)[C@@H]2O[C@H]2CC(C)(NCc3ccc(-c4ccc(Cl)cc4)cc3)[C@H](O)[C@H](C)O2)Oc2ccc(cc2Cl)[C@H]1O (stereo partly drawn) | mouse | plasma | intravenous | 50 mg/kg | – | clearance | 2 mL/min/kg |
| C[C@]12CC[C@H](n3ccnc3)CC1=CC[C@@H]1[C@@H]2CC[C@]2(C)C(n3cnc4ccccc43)=CC[C@@H]12.Cl.Cl | male CD-1 mouse | plasma | intravenous | 1 mg/kg | – | C0 | 603 ng/mL |
| CCN(CC)CCCC[C@H](NC(=O)[C@H](CC(C)C)NC(=O)[C@H](C)NC(=O)[C@H](Cc1ccccc1)NC(=O)c1ccc(C(C)(C)C)cc1)C(=O)N[C@@H](CO)C(=O)OC | male Swiss mouse | blood | intravenous | 3 mg/kg | – | clearance | 26.5 mL/min/kg |
| Cl.Cl.O=C(CCN1CCCCC1)c1ccc(-c2ccc(C(=O)CCN3CCCCC3)cc2)cc1 | Sprague-Dawley rat | plasma | oral | 25 mg/kg | – | Tmax | 37.8 min |
| C[C@]12CC[C@H](O)CC1=CC[C@@H]1[C@@H]2CC[C@]2(C)C(n3cnc4ccccc43)=CC[C@@H]12.Cl | mouse | plasma | intravenous | 1 mg/kg | – | C0 | 98.3 ng/mL |
| Cc1ncc(C)n2nc(/C=C/c3nc(N4CCCC4)cc(N4CCOCC4)n3)nc12 | male beagle dog | plasma | oral | 0.3 mg/kg | – | Cmax | 78 nM |
| N=c1c2c(-c3ccccc3)c(-c3ccccc3)n(Cc3ccccc3)c2ncn1[C@H]1CC[C@H](O)CC1 | male beagle dog | plasma | oral | 1 mg/kg | single dose | Cmax | 81.5 ng/mL |
| Cc1nc([C@@](C)(CC2CC2)NC(=O)c2cc(OCC(F)(F)F)c(C3CC3)cn2)no1 | C57BL/6 mouse | plasma | intravenous | – | – | clearance | 11.8 mL/min/kg |
| NCC(=O)Nc1ccc(-n2nc(C(F)(F)F)cc2-c2ccc3c(ccc4ccccc43)c2)cc1 | mouse | plasma | oral | 80 mg/kg | single dose | CL/F | 978 mL/min/kg |
